Tests used:
Format in all cases: ADME, organism-based
[1] = Half life in wild-type Wistar rat at 5 mg/kg, iv by LC-MS/MS analysis; set-up: dose 5 mg/kg, route intravenous; details: in vivo
Procedure, shortened: (§1)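 Male Wistar wild-type rats and Mrp2-deficient TR⁻ rats with femoral artery and vein cannulas. Sulfasalazine given as an iv bolus (5 mg/kg, water at pH 9–10) and by oral gavage, each followed by arterial plasma sampling over 24 h. Sulfasalazine and sulfapyridine measured by LC-MS/MS; noncompartmental parameters; mean ± S.D., n = 3.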

[2] = Oral bioavailability in MDR1A knockout Sprague-Dawley rat at 20 mg/kg by LC-MS/MS analysis; details: in vivo
Procedure, shortened: (§2)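 Male Sprague-Dawley knockout rats or wild-type rats matched for age and weight, with femoral artery and vein cannulas. Crossover design: sulfasalazine 5 mg/kg iv bolus (water, pH 9–10) on day 0, then 20 mg/kg oral gavage (0.5% carboxymethyl cellulose in PBS, pH 7.4) on day 3. Arterial plasma collected 0–24 h. Sulfasalazine and sulfapyridine measured by LC-MS/MS; noncompartmental parameters; mean ± S.D., n = 4 to 8.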

[3] = Volume of distribution at steady state in MRP2 knockout Sprague-Dawley rat at 5 mg/kg, iv by LC-MS/MS analysis; set-up: dose 5 mg/kg, route intravenous; details: in vivo, read-out: Vdss; procedure, shortened: as §2
[4] = AUC (infinity) in wild-type Sprague-Dawley rat at 20 mg/kg, po by LC-MS/MS analysis; set-up: time infinity, dose 20 mg/kg, route oral; details: plasma
Procedure, shortened: (§3)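 Male Sprague-Dawley knockout or age/weight-matched wild-type rats with femoral artery and vein cannulas. Crossover design: day 0 i.v. bolus 5 mg/kg sulfasalazine in water at pH 9–10, then day 3 gavage 20 mg/kg in 0.5% carboxymethyl cellulose/PBS pH 7.4. Arterial plasma was sampled to 24 h. Sulfasalazine and sulfapyridine were measured by LC-MS/MS (1–5000 ng/ml). Parameters are noncompartmental; n = 4–8, mean ± S.D.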

[5] = Cmax in MDR1A knockout Sprague-Dawley rat at 20 mg/kg, po by LC-MS/MS analysis; set-up: dose 20 mg/kg, route oral; details: in vivo; procedure, shortened: as §3
[6] = Cmax in wild-type Sprague-Dawley rat at 20 mg/kg, po by LC-MS/MS analysis; set-up: dose 20 mg/kg, route oral; details: in vivo; procedure, shortened: as §3
[7] = AUC (infinity) in MDR1A knockout Sprague-Dawley rat at 20 mg/kg, po by LC-MS/MS analysis; set-up: time infinity, dose 20 mg/kg, route oral; details: plasma; procedure, shortened: as §3
[8] = AUC (infinity) in MRP2-deficient Wistar rat at 5 mg/kg, po by LC-MS/MS analysis; set-up: time infinity, dose 5 mg/kg, route oral; details: plasma
[9] = AUC (infinity) in MRP2 knockout Sprague-Dawley rat at 20 mg/kg, po by LC-MS/MS analysis; set-up: time infinity, dose 20 mg/kg, route oral; details: plasma; procedure, shortened: as §3
[10] = Oral bioavailability in BCRP knockout Sprague-Dawley rat at 20 mg/kg by LC-MS/MS analysis; details: in vivo; procedure, shortened: as §2
[11] = AUC (infinity) in MRP2 knockout Sprague-Dawley rat at 5 mg/kg, iv by LC-MS/MS analysis; set-up: time infinity, dose 5 mg/kg, route intravenous; details: plasma; procedure, shortened: as §3
[12] = Clearance in wild-type Wistar rat at 5 mg/kg, iv by LC-MS/MS analysis; set-up: dose 5 mg/kg, route intravenous; details: in vivo
Procedure, shortened: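 Male Wistar wild-type or Mrp2-deficient TR⁻ rats with femoral artery and vein cannulas. Sulfasalazine was given as a 5 mg/kg i.v. bolus and as a 20 mg/kg oral dose. Arterial plasma was sampled to 24 h and analysed for parent and sulfapyridine by LC-MS/MS. Noncompartmental parameters; n = 3, mean ± S.D.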

[13] = AUC (infinity) in BCRP knockout Sprague-Dawley rat at 20 mg/kg, po by LC-MS/MS analysis; set-up: time infinity, dose 20 mg/kg, route oral; details: plasma; procedure, shortened: as §3
[14] = Half life in BCRP knockout Sprague-Dawley rat at 5 mg/kg, iv by LC-MS/MS analysis; set-up: dose 5 mg/kg, route intravenous; details: in vivo; procedure, shortened: as §2
[15] = Volume of distribution at steady state in wild-type Wistar rat at 5 mg/kg, iv by LC-MS/MS analysis; set-up: dose 5 mg/kg, route intravenous; details: in vivo, read-out: Vdss; procedure, shortened: as §1
[16] = Cmax in MRP2 knockout Sprague-Dawley rat at 20 mg/kg, po by LC-MS/MS analysis; set-up: dose 20 mg/kg, route oral; details: in vivo; procedure, shortened: as §3
[17] = Half life in wild-type Sprague-Dawley rat at 20 mg/kg, po by LC-MS/MS analysis; set-up: dose 20 mg/kg, route oral; details: in vivo; procedure, shortened: as §2
[18] = Half life in wild-type Sprague-Dawley rat at 5 mg/kg, iv by LC-MS/MS analysis; set-up: dose 5 mg/kg, route intravenous; details: in vivo; procedure, shortened: as §2

- half-life [1]: 1.5 h
- bioavailability [2]: 2.8%
- Vd [3]: 1.3 L/kg
- AUC(0-inf) [4]: 562 ng·h/mL
- Cmax [5]: 213 ng/mL
- Cmax [6]: 185 ng/mL
- AUC(0-inf) [7]: 711 ng·h/mL
- AUC(0-inf) [8]: 462 ng·h/mL
- AUC(0-inf) [9]: 635 ng·h/mL
- bioavailability [10]: 30%
- AUC(0-inf) [11]: 4320 ng·h/mL
- clearance [12]: 6.8 mL/min/kg
- AUC(0-inf) [13]: 13100 ng·h/mL
- half-life [14]: 1.4 h
- Vd [15]: 0.244 L/kg
- Cmax [16]: 320 ng/mL
- half-life [17]: 2.6 h
- half-life [18]: 1.6 h
Compound: O=C(O)c1cc(/N=N/c2ccc(S(=O)(=O)Nc3ccccn3)cc2)ccc1O [SULFASALAZINE]

— ChEMBL document CHEMBL3526049 (Drug Metab Dispos, 2012)
